The target of assay [1] is T1, Gamma-aminobutyric acid receptor subunit alpha-1/beta-2/delta (Homo sapiens) (UniProt P14867+P47870+O14764). The experiment in a line: Modulation of human alpha1beta2delta GABAA receptor expressed in Xenopus laevis oocytes assessed as increase in GABA-induced current at 1 mM at -60 mV holding potential by two-electrode voltage clamp electrophysiology method relative to control. It counts as cell-based. In outline:
(§1)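 X. laevis oocytes injected with 0.9–1.8 ng cRNA for human α1, β2 and δ subunits (5:1:5) and stored at 18 °C in Barth's solution, pH 7.5. Two-electrode voltage clamp with 3 M KCl electrodes (~2–4 MΩ), perfused with recording solution at pH 7.4. Compound co-applied with 1 mM GABA. Initial and rebound currents expressed as fold increase over the 1 mM GABA response, mean ± S.E.M.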

In assay [2] the target is T1, Gamma-aminobutyric acid receptor subunit alpha-1/beta-2/delta (Homo sapiens). The experiment in a line: Agonist activity at human alpha1beta2delta GABAA receptor expressed in Xenopus laevis oocytes assessed as increase in current amplitude at 1 mM at -60 mV holding potential by two-electrode voltage clamp electrophysiology method. The assay is classed as cell-based. In short, it runs like this:
as §1

The species named for assay [3] is Rattus norvegicus. Put plainly: Modulation of [3H]NCS-382 binding to alpha4betadelta GABAA receptor in rat cortical membranes after 1 hr by TopCount scintillation counting method. The assay is classed as cell membranes. In outline: (§2)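 Rat cortical membrane homogenate (50-70 µg protein per well) incubated with 16 nM [³H]NCS-382 and increasing analogue concentrations, 1 hr at 0-4 °C. Bound ligand collected by rapid filtration on GF/C filters and counted by scintillation. Single-point screen at 100 µM; cooperativity factor (α) and modulator Kb obtained by curve fitting. Triplicates, at least three independent experiments.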

The target of assay [4] is GABA-A receptor; alpha-1/beta-2/gamma-2 (Homo sapiens) (UniProt P14867+P47870+P18507). The experiment in a line: Modulation of human alpha1beta2gamma2S GABAA receptor expressed in Xenopus laevis oocytes assessed as increase in GABA-induced current at 1 mM at -60 mV holding potential by two-electrode voltage clamp electrophysiology method. It counts as cell-based. In short, it runs like this:
(§3)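 cRNA for human α1β2 (1:1) or α1β2γ2S (5:1:5) subunits injected into X. laevis oocytes (0.9–1.8 ng) and stored at 18 °C in Barth's solution, pH 7.5. Two-electrode voltage clamp in perfused recording solution at pH 7.4. Test compound at 1 mM applied with 1 mM GABA. Currents normalized and given as fold potentiation.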
Background: In two-electrode clamp one electrode senses voltage and the other passes current.

Assay [5] has as its target GABA-A receptor; GABA-A site (alpha1/beta2 interface) (Homo sapiens) (UniProt P14867+P47870). Put plainly: Modulation of human alpha1beta2 GABAA receptor expressed in Xenopus laevis oocytes assessed as increase in GABA-induced current at 1 mM at -60 mV holding potential by two-electrode voltage clamp electrophysiology method. It counts as cell-based. In outline:
as §3

The species entered for assay [6] is Rattus norvegicus. The experiment in a line: Modulation of [3H]NCS-382 binding to alpha4betadelta GABAA receptor in rat cortical membranes assessed as [3H]NCS-382 binding at 100 uM after 1 hr by TopCount scintillation counting method relative to control. The assay is classed as cell membranes. In short, it runs like this:
as §2

In assay [7] the target is T1, Gamma-aminobutyric acid receptor subunit alpha-1/beta-2/delta (Homo sapiens). Put plainly: Modulation of human alpha1beta2delta GABAA receptor expressed in Xenopus laevis oocytes assessed as increase in GABA-induced current by measuring rebound current at 1 mM at -60 mV holding potential measured after termination of compound application by two-electrode voltage clamp electrophysiology method relative to control. The assay is classed as cell-based. In outline:
as §1

Assay [8] has the same target. The experiment in a line: Modulation of human alpha1beta2delta GABAA receptor expressed in Xenopus laevis oocytes assessed as increase in GABA-induced current by measuring rebound current at -60 mV holding potential measured after termination of compound application by two-electrode voltage clamp electrophysiology method relative to control. It counts as cell-based. In outline: as §1

The pKb is the Kb on a negative log10 scale, so that one unit is a factor of ten. Low readings indicate a high Kb, high ones a low Kb.

Activity calls are given as the source filed them. No cut-off for these calls is given here.

With `COC(=O)C1=C(C)NC(=O)NC1c1ccccc1` (stereo not given), in assay [1], the fold change (FC) was determined as 5.9. In addition, the result in assay [2], in assay [4] and in assay [5] was inactive. The Kb entry in the assay filed under Rattus norvegicus [3] is “inactive”.

Consider `CCOC(=O)C1=C(C)NC(=S)NC1c1ccnn1C` (stereo not given), for which, in the assay listed under Rattus norvegicus [3], the Kb entry is “inactive”. Besides, in the assay filed under Rattus norvegicus [6], the “%max” value is “inactive”.

On to `CCOC(=O)C1=C(C)NC(=S)NC1c1cccc(C)c1` (stereo not given), for which the Kb entry in the assay listed under Rattus norvegicus [3] was “inactive”. Moreover, the “%max” value in the assay filed under Rattus norvegicus [6] is “inactive”.

For the compound `COC(=O)C1=C(C)NC(=S)NC1c1cccc(O)c1` (stereo not given), in assay [1], the fold change (FC) was found to be 1.3. Further, the outcome in assay [2], in assay [4] and in assay [5] was inactive. Further, the outcome in assay [7] was Active. Further, the pKb in the assay listed under Rattus norvegicus [3] was 3.46. In the assay filed under Rattus norvegicus [6], the %max is 194%.

Consider `CCC(=O)C1=C(CC)NC(=S)NC1c1cccc(O)c1` (stereo not given), for which, in the assay listed under Rattus norvegicus [6], the %max was 130%.

With `CCOC(=O)C1=C(C)N(C)C(=S)NC1c1cccc(O)c1` (stereo not given), in assay [1], the fold change (FC) was 3.1. Moreover, the outcome in assay [2], in assay [4] and in assay [5] was inactive. Also, the result in assay [7] was Active. In the assay filed under Rattus norvegicus [3], the Kb was determined as 87 µM. Besides, the pKb in the assay listed under Rattus norvegicus [3] amounted to 4.06. Further, the %max in the assay listed under Rattus norvegicus [6] was found to be 177%.

On to `CCOC(=O)C1=C(C(C)(C)C)NC(=S)NC1c1cccc(O)c1` (stereo not given), for which, in the assay filed under Rattus norvegicus [6], the %max was found to be 130%.

In the case of `CCOC(=O)C1=C(C)NC(=S)NC1c1cccnc1` (stereo not given), in the assay listed under Rattus norvegicus [3], the Kb result is “inactive”. For the same compound, in the assay filed under Rattus norvegicus [6], the “%max” value is “inactive”.

As to `CCCCN1C(=S)NC(c2cccc(O)c2)C(C(=O)OCC)=C1C` (stereo not given), the Kb entry in the assay filed under Rattus norvegicus [3] was “inactive”. The “%max” value in the assay listed under Rattus norvegicus [6] is “inactive”.

Regarding `CCOC(=O)C1=C(C)NC(=S)NC1c1cccc(Cl)c1` (stereo not given), the Kb result in the assay filed under Rattus norvegicus [3] was “inactive”. The “%max” value in the assay listed under Rattus norvegicus [6] was “inactive”.

Regarding `CCOC(=O)C1=C(c2ccccc2)NC(=S)NC1c1cccc(O)c1` (stereo not given), in the assay listed under Rattus norvegicus [3], the Kb entry was “inactive”. Moreover, the “%max” value in the assay listed under Rattus norvegicus [6] is “inactive”.

For `CCOC(=O)C1=C(C)NC(=S)NC1c1cccc(F)c1` (stereo not given), the Kb result in the assay filed under Rattus norvegicus [3] is “inactive”. Also, the “%max” value in the assay filed under Rattus norvegicus [6] was “inactive”.

For `CCOC(=O)C1=C(CC)NC(=S)NC1c1cccc(O)c1` (stereo not given), the fold change (FC) in assay [1] turned out to be 1.4. Also, the outcome in assay [2], in assay [4] and in assay [5] was inactive. The outcome in assay [7] was Active. In the assay listed under Rattus norvegicus [3], the negative-log Kb (pKb) was determined as 3.98. The %max in the assay filed under Rattus norvegicus [6] stood at 245%.

With `CCOC(=O)C1=C(C)NC(=S)NC1c1ccc(O)c(O)c1` (stereo not given), in assay [1], the fold change (FC) is 2.7. Also, the result in assay [2], in assay [4] and in assay [5] was inactive. In assay [7], the result was Active. Besides, the pKb in the assay filed under Rattus norvegicus [3] worked out at 3.68. The %max in the assay listed under Rattus norvegicus [6] stood at 246%.

For `CCOC(=O)C1=C(C)N=C(S)NC1c1cccc([N+](=O)[O-])c1` (stereo not given), in the assay filed under Rattus norvegicus [3], the Kb result was “inactive”. Moreover, the “%max” value in the assay filed under Rattus norvegicus [6] was “inactive”.

Regarding `CC(=O)C1=C(C)NC(=S)NC1c1cccc(O)c1` (stereo not given), the %max in the assay listed under Rattus norvegicus [6] was determined as 130%.

As for `CCOC(=O)C1=C(C)N(c2ccccc2)C(=S)NC1c1cccc(O)c1` (stereo not given), the Kb result in the assay filed under Rattus norvegicus [3] was “inactive”. Further, the “%max” value in the assay filed under Rattus norvegicus [6] was “inactive”.

On to `CCOC(=O)C1=C(C)NC(=S)N[C@H]1c1cccc(O)c1`, for which the pKb in the assay listed under Rattus norvegicus [3] was found to be 3.95. For the same compound, in the assay listed under Rattus norvegicus [6], the %max was 208%.

For `CCCC1=C(C(=O)OCC)C(c2cccc(O)c2)NC(=S)N1` (stereo not given), in the assay listed under Rattus norvegicus [6], the %max was determined as 198%.

`CC1=C(C(=O)OCc2ccccc2)C(c2cccc(O)c2)NC(=S)N1` (stereo not given): in the assay listed under Rattus norvegicus [3], the Kb result was “inactive”. Further, in the assay filed under Rattus norvegicus [6], the “%max” value was “inactive”.

As for `CCN(CC)C(=O)C1=C(C)NC(=S)NC1c1cccc(O)c1` (stereo not given), in the assay filed under Rattus norvegicus [3], the Kb result was “inactive”. The “%max” value in the assay filed under Rattus norvegicus [6] is “inactive”.

Turning to `CCOC(=O)C1=C(C)NC(=S)NC1c1ccccc1` (stereo not given), the Kb result in the assay listed under Rattus norvegicus [3] was “inactive”. Moreover, the “%max” value in the assay filed under Rattus norvegicus [6] is “inactive”.

On to `CCOC(=O)C1=C(C)NC(=S)NC1c1cc(O)cc(O)c1` (stereo not given), for which the pKb in the assay filed under Rattus norvegicus [3] worked out at 3.83. In addition, in the assay listed under Rattus norvegicus [6], the %max is 247%.

For `CCOC(=O)C1=C(C)NC(=O)NC1c1cccc(O)c1` (stereo not given), the fold change (FC) in assay [1] was found to be 6.2. Also, the result in assay [2], in assay [4] and in assay [5] was inactive. In addition, the Kb entry in the assay listed under Rattus norvegicus [3] was “inactive”. In addition, the “%max” value in the assay listed under Rattus norvegicus [6] was “inactive”.

With `CCOC(=O)C1=C(C)N=C(S)NC1C` (stereo not given), the Kb result in the assay listed under Rattus norvegicus [3] is “inactive”. Further, in the assay filed under Rattus norvegicus [6], the “%max” value was “inactive”.

Consider `CCOC(=O)C1=C(C)N(CC)C(=S)NC1c1cccc(O)c1` (stereo not given), for which the %max in the assay filed under Rattus norvegicus [6] was determined as 130%.

Regarding `CCOC(=O)C1=C(C(C)C)NC(=S)NC1c1cccc(O)c1` (stereo not given), the %max in the assay listed under Rattus norvegicus [6] was 130%.

In the case of `CCOC(=O)C1=C(C)NC(=O)NC1c1ccccc1` (stereo not given), the Kb entry in the assay listed under Rattus norvegicus [3] is “inactive”. Besides, in the assay listed under Rattus norvegicus [6], the “%max” value is “inactive”.

Consider `COC(=O)C1=C(C)N(C)C(=S)NC1c1cccc(O)c1` (stereo not given), for which the Kb result in the assay filed under Rattus norvegicus [3] is “inactive”. Besides, the “%max” value in the assay filed under Rattus norvegicus [6] was “inactive”.

For the compound `CCOC(=O)C1=C(C)N(C)C(=S)N(C)C1c1cccc(O)c1` (stereo not given), in the assay listed under Rattus norvegicus [3], the Kb result is “inactive”. For the same compound, the “%max” value in the assay filed under Rattus norvegicus [6] is “inactive”.

On to `CCOC(=O)C1=C(C)NC(=S)NC1c1cccc(OC)c1` (stereo not given), for which the Kb entry in the assay filed under Rattus norvegicus [3] was “inactive”. In the assay listed under Rattus norvegicus [6], the “%max” value was “inactive”.

As for `CCOC(=O)C1=C(C)N(Cc2ccccc2)C(=S)NC1c1cccc(O)c1` (stereo not given), the Kb result in the assay filed under Rattus norvegicus [3] was “inactive”. Moreover, the “%max” value in the assay filed under Rattus norvegicus [6] is “inactive”.

Consider `CCOC(=O)C1=C(C)NC(=S)NC1c1cccc(O)c1` (stereo not given), for which the fold change (FC) in assay [1] amounted to 2.9. In addition, the result in assay [2], in assay [4] and in assay [5] was inactive. In addition, the Activity result in assay [8] was “Dose-dependent effect”. The pKb in the assay listed under Rattus norvegicus [3] worked out at 3.96. In addition, the %max in the assay listed under Rattus norvegicus [6] came out at 185%.

`CCOC(=O)C1=C(C)NC(=S)N[C@@H]1c1cccc(O)c1` returned a pKb in the assay filed under Rattus norvegicus [3] of 3.48. Further, in the assay filed under Rattus norvegicus [6], the %max was determined as 171%.

On to `CCOC(=O)C1=C(C)NC(=S)NC1c1cn(-c2ccccc2)nn1` (stereo not given), for which the Kb entry in the assay filed under Rattus norvegicus [3] is “inactive”. In addition, in the assay filed under Rattus norvegicus [6], the “%max” value was “inactive”.

In the case of `CCOC(=O)C1=C2CCCN2C(=S)NC1c1cccc(O)c1` (stereo not given), the Kb entry in the assay listed under Rattus norvegicus [3] is “inactive”. Moreover, the “%max” value in the assay listed under Rattus norvegicus [6] is “inactive”.

For `CCOC(=O)C1=C(C)NC(=S)NC1c1ccc(O)cc1` (stereo not given), the Kb entry in the assay filed under Rattus norvegicus [3] was “inactive”. Further, the “%max” value in the assay filed under Rattus norvegicus [6] was “inactive”.

As for `CCOC(=O)C1=C(C)NC(=S)NC1c1ccc(C)cc1` (stereo not given), in the assay listed under Rattus norvegicus [3], the Kb entry is “inactive”. The “%max” value in the assay filed under Rattus norvegicus [6] is “inactive”.

In the case of `CC1=C(C(=O)O)C(c2cccc(O)c2)NC(=S)N1` (stereo not given), the Kb entry in the assay filed under Rattus norvegicus [3] was “inactive”. Moreover, the “%max” value in the assay filed under Rattus norvegicus [6] was “inactive”.

The values above are taken from ChEMBL document CHEMBL4190247, “Monastrol, a 3,4-dihydropyrimidin-2(1H)-thione, as structural scaffold for the development of modulators for GHB high-affinity binding sites and α1β2δ GABAA receptors” (Eur J Med Chem, 2017).
